Assay results as given in ChEMBL document CHEMBL1152189, “Beta-C-glycosiduronic acids and beta-C-glycosyl compounds: new PTP1B inhibitors” (Bioorg Med Chem Lett, 2008).

What was measured:
[1] = target: T1, Tyrosine-protein phosphatase non-receptor type 1 (Homo sapiens, UniProt P18031); experiment: Inhibition of recombinant PTP1B
T1 sequence (P18031 whole entry): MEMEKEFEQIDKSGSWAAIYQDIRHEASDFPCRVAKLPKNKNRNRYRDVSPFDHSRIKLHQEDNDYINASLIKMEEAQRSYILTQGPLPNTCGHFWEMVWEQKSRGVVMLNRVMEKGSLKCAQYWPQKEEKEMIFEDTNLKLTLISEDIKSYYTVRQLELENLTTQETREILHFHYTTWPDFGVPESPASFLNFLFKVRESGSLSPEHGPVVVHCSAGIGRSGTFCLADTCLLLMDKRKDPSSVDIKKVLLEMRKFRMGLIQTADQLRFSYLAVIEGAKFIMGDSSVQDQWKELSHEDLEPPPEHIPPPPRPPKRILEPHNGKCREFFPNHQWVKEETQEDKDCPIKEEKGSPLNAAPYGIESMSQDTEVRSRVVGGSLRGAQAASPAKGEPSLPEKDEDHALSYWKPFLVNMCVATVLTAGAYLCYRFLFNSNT
Summary of the method: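 Recombinant enzyme, 30 nM, with 2 mM pNPP in 50 mM MOPS pH 6.5. Hydrolysis followed continuously at 405 nm for 2 min at 30 °C, and initial rate taken from early linear region. Inhibitor diluted around estimated IC50. IC50 from nonlinear fit of % inhibition vs [I] with Hill equation. Mean of three experiments, SD given.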

[2] = target: T2, Tyrosine-protein phosphatase non-receptor type 1 (Homo sapiens) (UniProt P18031); experiment: Inhibition of recombinant PTP1B at 20 ug/mL
T2 sequence (whole entry): T1 sequence (P18031 whole entry)
Summary of the method: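 pNPP hydrolysis by recombinant enzyme in 50 mM MOPS pH 6.5 with 2 mM pNPP. Read continuously at 405 nm for 2 min at 30 °C, and initial rate taken from early linear region. Inhibitor tested at 20 μg/mL. Mean of three experiments.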

Compound	IC50 [1] [µM]	inhibition [2] [%]
COc1cc([C@@H]2O[C@H](CNC(=O)c3ccccc3C(=O)O)[C@@H](OC(=O)c3ccccc3)[C@H](OC(=O)c3ccccc3)[C@H]2OC(=O)c2ccccc2)c(OC)c2ccccc12	0.77	92.1
CC(=O)O[C@@H]1[C@@H](OC(C)=O)[C@H](C2=CC(=O)C=CC2=O)O[C@H](C(=O)O)[C@H]1OC(C)=O	20.4	84.7
O=C1C=CC(=O)C([C@@H]2O[C@H](CNC(=O)c3ccccc3)[C@@H](O)[C@H](OC(=O)c3ccccc3)[C@H]2OC(=O)c2ccccc2)=C1	5.27	94.1
COc1cc([C@@H]2O[C@H](CN=[N+]=[N-])[C@@H](OC(=O)c3ccccc3)[C@H](OC(=O)c3ccccc3)[C@H]2OC(=O)c2ccccc2)c(OC)c2ccccc12	2.36	96.5
CC(=O)O[C@H]1[C@@H](OC(C)=O)[C@@H](C(=O)O)O[C@@H](C2=CC(=O)C=CC2=O)[C@@H]1OC(C)=O	27.6	70.3
CC(=O)O[C@H]1[C@@H](OC(C)=O)[C@@H](C(=O)O)O[C@@H](C2=CC(=O)c3ccccc3C2=O)[C@@H]1OC(C)=O	16.6	88.2
O=C(O[C@H]1[C@@H](OC(=O)c2ccccc2)[C@@H](C(=O)O)O[C@@H](C2=CC(=O)c3ccccc3C2=O)[C@@H]1OC(=O)c1ccccc1)c1ccccc1	1.12	99.5

The next lines start with the values.

IC50 [1] [µM]	inhibition [2] [%]	Compound
–	26.6	CC(=O)O[C@@H]1[C@@H](OC(C)=O)[C@H](C2=CC(=O)C=CC2=O)O[C@H](CNC(=O)c2ccccc2)[C@H]1OC(C)=O
2.44	99.7	COc1ccc(OC)c([C@@H]2O[C@H](CNC(=O)c3ccccc3C(=O)O)[C@@H](OC(=O)c3ccccc3)[C@H](OC(=O)c3ccccc3)[C@H]2OC(=O)c2ccccc2)c1
–	49.5	COc1ccc(OC)c([C@@H]2O[C@H](COC(C)=O)[C@H](NC(=O)c3ccccc3C(=O)O)[C@H](OC(C)=O)[C@H]2OC(C)=O)c1
4.52	83.4	COc1ccc(OC)c([C@@H]2O[C@H](CNC(=O)c3ccccc3)[C@@H](OC(C)=O)[C@H](OC(=O)c3ccccc3)[C@H]2OC(=O)c2ccccc2)c1
4.13	94.9	COc1ccc(OC)c([C@@H]2O[C@H](CNC(=O)c3ccccc3)[C@@H](O)[C@H](OC(=O)c3ccccc3)[C@H]2OC(=O)c2ccccc2)c1
–	12.1	COc1ccc(OC)c([C@@H]2O[C@H](CNC(=O)c3ccccc3)[C@@H](OC(C)=O)[C@H](OC(C)=O)[C@H]2OC(C)=O)c1
15.9	83.1	CC(=O)O[C@@H]1[C@@H](OC(C)=O)[C@H](C2=CC(=O)c3ccccc3C2=O)O[C@H](C(=O)O)[C@H]1OC(C)=O
